What is called inhibition in vivo is the percentage by which the read-out fell short of the control.

The values below come from ChEMBL document CHEMBL3272249, “Esters of N-tert-butylarterenol. Long-acting new bronchodilators with reduced cardiac effects” (J Med Chem, 1976).

In data set [1] the test system is Canis familiaris. Nature of the data set: Bronchodilator activity in dog assessed as time of inhibition of carbachol or histamine-induced bronchoconstriction at 25 to 100 mg/kg, iv relative to control. It counts as functional, Canis lupus familiaris. The following applies: dose mg/kg 25-100. The method, boiled down:
(§1)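 Dog airway model: anesthetized, cannulated via a nonbreathing valve, with airway pressure changes recorded after iv carbachol (2–4 μg/kg) or histamine diphosphate (20–50 μg/kg) challenge, each agonist in different animals. Compounds were given iv, intraduodenally or intratracheally from fresh aqueous stocks diluted in saline. Duration (h) of inhibition of induced bronchoconstriction was followed, and the two agonist datasets were pooled.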

Data set [2] relates to Canis familiaris. Nature of the data set: Bronchodilator activity in dog assessed as time of inhibition of carbachol or histamine-induced bronchoconstriction at 50 to 100 mg/kg, id relative to control. It counts as functional, Canis lupus familiaris. The following applies: dose mg/kg 50-100; route intraduodenal. The method, boiled down:
(§2)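 Anesthetized dogs with an airway cannula and a nonbreathing valve. Bronchoconstriction was induced by iv carbachol (2–4 μg/kg) or histamine diphosphate (20–50 μg/kg) and read as change in airway pressure by transducer. Each compound was tested against both agonists in different dogs, and the results were combined and averaged. Effect is % inhibition of control constriction, with at least three dogs per dose. Drugs were dissolved fresh in distilled water, diluted in saline and kept on ice.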

The test system of data set [3] is Canis familiaris. Kind of data set: Bronchodilator activity in dog assessed as degree of inhibition of carbachol or histamine-induced bronchoconstriction at 25 to 100 mg/kg, iv relative to control. The following applies: dose mg/kg 25-100. Format: functional, Canis lupus familiaris. The method, boiled down: (§3)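 Anesthetized dogs, trachea cannulated with a nonbreathing valve. Bronchoconstriction induced by iv carbachol (2–4 μg/kg) or histamine diphosphate (20–50 μg/kg) in separate animals, and airway pressure recorded by transducer. Drug stocks were made fresh in distilled water, diluted in saline and kept on ice. Read-out was percent inhibition of control constriction, averaged over at least three dogs per dose at the higher dose. Carbachol and histamine data were combined.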

The test system of data set [4] is Canis familiaris. Kind of data set: Cardiotoxicity in spontaneously respiring dog assessed as degree of increase in heart rate at 25 to 100 mg/kg, iv relative to control. Format: toxicity, organism-based, Canis lupus familiaris. Further details: dose 25-100 mg/kg, route intravenous. The following applies: in vivo. The method, boiled down: (§4)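 Anesthetized, spontaneously respiring dogs. Heart rate was taken from a lead II EKG, and blood pressure from the right femoral artery by transducer. The increase in heart rate (beats/min) was scored on a graded scale with more than 4 dogs per dose, and its duration was recorded. Drugs were dissolved fresh in distilled water, diluted in physiological saline and kept on ice.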

The subject of data set [5] is Canis familiaris. Kind of data set: Bronchodilator activity in dog assessed as degree of inhibition of carbachol or histamine-induced bronchoconstriction at 50 to 100 mg/kg, id relative to control. Format: functional, Canis lupus familiaris. The following applies: dose mg/kg 50-100; route intraduodenal. The method, boiled down: as §3
Data set [6] relates to Canis familiaris. Nature of the data set: Cardiotoxicity in spontaneously respiring dog assessed as time of increase in heart rate at 25 to 100 mg/kg, iv relative to control. It counts as toxicity, organism-based, Canis lupus familiaris. On the set-up: dose 25-100 mg/kg, route intravenous. The following applies: in vivo. Summed up:
as §4

In data set [7] the test system is Canis familiaris. Nature of the data set: Cardiotoxicity in spontaneously respiring dog assessed as degree of increase in heart rate at 20 to 40 mg/kg, iv relative to control. It counts as toxicity, organism-based, Canis lupus familiaris. On the set-up: dose 20-40 mg/kg, route intravenous. The following applies: in vivo. The method, boiled down: as §4
Data set [8] has as its system Canis familiaris. Kind of data set: Bronchodilator activity in dog assessed as degree of inhibition of carbachol or histamine-induced bronchoconstriction at 250 to 1000 mg/kg, it relative to control. It counts as functional, Canis lupus familiaris. The following applies: dose mg/kg 250-1000; route endotracheal. Summed up:
as §3

In data set [9] the test system is Canis familiaris. Nature of the data set: Bronchodilator activity in dog assessed as time of inhibition of carbachol or histamine-induced bronchoconstriction at 20 to 40 mg/kg, iv relative to control. The following applies: dose mg/kg 20-40. Format: functional, Canis lupus familiaris. Summed up:
as §1

In data set [10] the test system is Canis familiaris. Nature of the data set: Cardiotoxicity in spontaneously respiring dog assessed as time of increase in heart rate at 160 mg/kg, id relative to control. Further details: dose 160 mg/kg, route intraduodenal. Format: toxicity, organism-based, Canis lupus familiaris. The following applies: in vivo, other. The method, boiled down:
as §4

The subject of data set [11] is Canis familiaris. Kind of data set: Cardiotoxicity in spontaneously respiring dog assessed as degree of increase in heart rate at 160 mg/kg, id relative to control. It counts as toxicity, organism-based, Canis lupus familiaris. Further details: dose 160 mg/kg, route intraduodenal. The following applies: in vivo, other. The method, boiled down:
as §4

In data set [12] the test system is Canis familiaris. Nature of the data set: Cardiotoxicity in spontaneously respiring dog assessed as time of increase in heart rate at 250 to 1000 mg/kg, it relative to control. The following applies: in vivo, inhaled_or_intranasal. It counts as toxicity, organism-based, Canis lupus familiaris. On the set-up: dose 250-1000 mg/kg, route endotracheal. Summed up: as §4

The subject of data set [13] is Canis familiaris. Nature of the data set: Cardiotoxicity in spontaneously respiring dog assessed as time of increase in heart rate at 20 to 40 mg/kg, iv relative to control. The following applies: in vivo. Format: toxicity, organism-based, Canis lupus familiaris. Further details: dose 20-40 mg/kg, route intravenous. Summed up:
as §4

In data set [14] the test system is Canis familiaris. Nature of the data set: Bronchodilator activity in dog assessed as time of inhibition of carbachol or histamine-induced bronchoconstriction at 160 mg/kg, id relative to control. Format: functional, Canis lupus familiaris. The following applies: route intraduodenal. Summed up: as §1
Data set [15] deals with Canis familiaris. Kind of data set: Bronchodilator activity in dog assessed as time of inhibition of carbachol or histamine-induced bronchoconstriction at 250 to 1000 mg/kg, it relative to control. It counts as functional, Canis lupus familiaris. The following applies: dose mg/kg 250-1000; route endotracheal. The method, boiled down:
as §1

Data set [16] deals with Canis familiaris. Nature of the data set: Bronchodilator activity in dog assessed as degree of inhibition of carbachol or histamine-induced bronchoconstriction at 20 to 40 mg/kg, iv relative to control. Format: functional, Canis lupus familiaris. The following applies: dose mg/kg 20-40. The method, boiled down: as §3
Data set [17] concerns Canis familiaris. Nature of the data set: Bronchodilator activity in dog assessed as degree of inhibition of carbachol or histamine-induced bronchoconstriction at 160 mg/kg, id relative to control. The following applies: Canis lupus familiaris, route intraduodenal. It counts as functional. The method, boiled down:
as §3

Data set [18] concerns Canis familiaris. Nature of the data set: Cardiotoxicity in spontaneously respiring dog assessed as degree of increase in heart rate at 250 to 1000 mg/kg, it relative to control. It counts as toxicity, organism-based, Canis lupus familiaris. On the set-up: dose 250-1000 mg/kg, route endotracheal. The following applies: in vivo, inhaled_or_intranasal. The method, boiled down: as §4

For data set [19], the system named is Canis familiaris. Nature of the data set: Bronchodilator activity in dog assessed as time of inhibition of carbachol or histamine-induced bronchoconstriction at 530 to 1060 mg/kg, it relative to control. The following applies: dose mg/kg 530-1060; route endotracheal. It counts as functional, Canis lupus familiaris. The method, boiled down: as §2
Data set [20] concerns Canis familiaris. Nature of the data set: Bronchodilator activity in dog assessed as degree of inhibition of carbachol or histamine-induced bronchoconstriction at 530 to 1060 mg/kg, it relative to control. The following applies: dose mg/kg 530-1060; route endotracheal. It counts as functional, Canis lupus familiaris. Summed up: as §3

Where only a bound is given, the exact number is not on record here.

`COc1ccc(C(=O)Oc2ccc([C@@H](O)CNC(C)(C)C)cc2OC(=O)c2ccc(OC)cc2)cc1.Cl`: the Time in the data set on Canis familiaris [1] is 1 h; in the data set on Canis familiaris [2] it was <3 h; with Canis familiaris [6], < 2 h. Further, the “inhibition (INH)” value with Canis familiaris [3] and in the data set on Canis familiaris [5] was 20% throughout. The Activity with Canis familiaris [4] is on record as 20%.

For `COc1ccc(C(=O)Oc2ccc([C@@H](O)CNC(C)(C)C)cc2OC(C)=O)cc1.CS(=O)(=O)O`, the results for the Activity in the data set on Canis familiaris [7], in the data set on Canis familiaris [11] and in the data set with Canis familiaris [18] were 20%, 20% and 5%, respectively. Moreover, the “inhibition (INH)” value with Canis familiaris [8] and with Canis familiaris [16] was >70% each time. Further, the Time in the data set on Canis familiaris [9] is >4 h; with Canis familiaris [10], < 3 h; in the data set on Canis familiaris [12], < 1 h; in the data set on Canis familiaris [13], 2 h; in the data set on Canis familiaris [14], >5 h; in the data set on Canis familiaris [15], >6 h. Also, the inhibition in vivo at 160 mg/kg with Canis familiaris [17] was > 70%.

Turning to `Cc1ccc(CC(=O)Oc2ccc([C@@H](O)CNC(C)(C)C)cc2OC(=O)Cc2ccc(C)cc2)cc1.Cl`, the Time in the data set on Canis familiaris [19] was 2 h. For the same compound, the “inhibition (INH)” value in the data set with Canis familiaris [20] was 40%.
